Experimental findings from ChEMBL document CHEMBL4765242, “Novel Triapine Derivative Induces Copper-Dependent Cell Death in Hematopoietic Cancers” (J Med Chem, 2019) are described below.

Structures are written as SMILES. Calls of active or inactive are those of the source. The calls are words filed in the database; no cut-off is given here.

Data set [1] has as its system MV4-11. Nature of the data set: Potentiation of copper-induced apoptosis in human MV4-11 cells assessed as late apoptotic cells incubated for 24 hrs in presence of copper by Annexin-V/FITC and propidium iodide staining based flow cytometry (reference value: 9.95 %). In kind it is functional. (A flow cytometer gives signals particle by particle.)
For data set [2], the system named is MV4-11. As to the kind of experiment: Induction of cell death in human MV4-11 cells assessed as reduction in cell viability at 50 nM measured after 48 hrs in presence of Nec-1 and Z-VAD by cell-titer-Glo luminescent cell viability assay. In kind it is functional, cell-based.
The nature of data set [3]: Half life in mouse at 10 mg/kg, po. In kind it is ADME, organism-based. The following applies: in vivo.
The next data set has as its system RS4-11. Nature of the data set: Potency index, ratio of triapine IC50 to test compound IC50 for human RS4-11 cells assessed as reduction in cell viability incubated for 48 hrs by cell-titer-Glo luminescent cell viability assay. In kind it is functional. In short, it runs like this: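 Cells were exposed to increasing concentrations of triapine or of the test compound in parallel. Viability was read by CellTiter-Glo luminescence 48 h after treatment, relative to vehicle-treated cells. IC50 was fitted by non-linear regression to a standard sigmoidal dose-response model, and the index was taken from the two IC50s.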

In data set [4] the test system is MV4-11. Nature of the data set: Upregulation of TXNIP mRNA expression in human MV4-11 cells at 50 nM incubated for 24 hrs by qRT-PCR analysis. In kind it is functional, cell-based. In short, it runs like this: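 MV4;11 cells were treated for 24 h, and TXNIP mRNA was quantified by qPCR using two separate TXNIP primer pairs.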
A general note: Real-time PCR tracks product formation cycle by cycle.

One may read the half-life as how long it takes for the measured level to halve. A lower half-life goes with fast loss.

Take `COc1cc2nc(N/N=C3\CCCc4cccnc43)sc2cc1OC`: in the data set on MV4-11 [1], the Activity came out at 80.5%. For the same compound, the outcome in the data set with MV4-11 [2] and in the data set on MV4-11 [4] was Active. Besides, in data set [3], the half-life was 1.4 h. The “Ratio IC50” value in the data set with RS4-11 is 10.
